Shown are actives, neighbours in structure and some others; about 3.5% of the full set was active somewhere.
RGS4 pot – potentiators or activators of RGS4; hit rate 0.92% among 310,000; AID 463111; B-score at 10 µM; HEK293 M3R/inducible RGS4, carbachol calcium flux Fluo4; active compounds read low;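 active means B-score of the integrated calcium signal more than 4 SD below the library mean, with starting fluorescence not abnormally high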;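 further: negative B-score means reduced calcium response which marks RGS4 activation or potentiation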
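Reagent: ECmax carbachol challenge; Test system: M3R-expressing HEK293 line, RGS4 induced by doxycycline; Schedule: overnight RGS4 induction, 30 min dye load 37 °C, 20 min compound RT; Detection: calcium dye Fluo4 fluorescence; Read-out: Agonist-evoked peak-minus-minimum fluorescence over baseline, integrated ratio, B score.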
MrgX1 ag – human MrgX1 receptor agonism, primary screen; Q96LB2; MrgX1-HEK293 cells, Fluo-4 calcium fluorescence, agonist mode; active compounds read high; B-score at 10 µM; hit rate 0.44% among 310,000; AID 588627;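 active means calcium response B-score plate-corrected fluorescence ratio at least 3 library SD, with starting fluorescence B-score inside 5 SD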
Target sequence (Q96LB2 whole entry, looked up): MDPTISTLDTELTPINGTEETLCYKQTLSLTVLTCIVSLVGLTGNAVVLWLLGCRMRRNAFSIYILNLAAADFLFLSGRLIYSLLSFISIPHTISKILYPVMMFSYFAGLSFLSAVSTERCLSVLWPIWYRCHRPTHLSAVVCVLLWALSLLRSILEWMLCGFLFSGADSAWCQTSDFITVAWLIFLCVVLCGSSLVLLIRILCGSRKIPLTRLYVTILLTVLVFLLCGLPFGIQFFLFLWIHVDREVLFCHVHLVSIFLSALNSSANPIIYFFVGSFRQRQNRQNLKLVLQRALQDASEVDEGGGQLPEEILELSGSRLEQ
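times = overnight plating, then 30 min 37 °C plus 30 min room-temperature dye loading | assay system = stable human MrgX1 HEK293 cell line | input = fifteen thousand cells per well | signal = kinetic calcium dye fluorescence, Fluo-4 NW | dosing = compound delivered in addition one of three | read-out = B-scored fluorescence response ratio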
RGS4 inh – inhibitors of human RGS4. P49798. AID 463165. B-score at 10 µM. HEK293 M3R/RGS4 inducible, Fluo-4 calcium flux; active compounds read high; triggered by carbachol at its EC20. hit rate 0.45% among 310,000;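 active means B-score, a plate-corrected calcium signal, over three deviations above library mean, with baseline fluorescence within five deviations of library mean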;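 further: RGS4 expression induced by doxycycline in cells with stable M3 receptor; B-score is computed from the integrated fluorescence ratio over baseline after carbachol; higher B-score means a larger calcium signal and so more RGS4 inhibition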
Target sequence (P49798 whole entry, looked up): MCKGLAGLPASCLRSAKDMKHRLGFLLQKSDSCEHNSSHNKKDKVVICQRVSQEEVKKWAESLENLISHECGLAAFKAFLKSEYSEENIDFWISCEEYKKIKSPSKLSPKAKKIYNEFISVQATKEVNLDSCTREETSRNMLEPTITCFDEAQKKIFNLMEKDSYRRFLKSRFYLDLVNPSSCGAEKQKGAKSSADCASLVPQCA
MrgX1 allo act – allosterically activates human MrgX1 receptor signaling; Q96LB2; MrgX1-HEK293, Fluo-4 calcium flux, FDSS; active compounds read high; B-score at 10 µM; hit rate 0.63% among 310,000;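 active means plate-corrected calcium response at least 3 library SD above typical, normal starting fluorescence, not activating the receptor alone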;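 further: compound read alongside a low EC10 to EC30 dose of BAM8-22 agonist; peak minus trough fluorescence over baseline measured at the second addition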
MrgX1 antag – human MrgX1 receptor antagonism, primary screen | MRGX1-HEK293 calcium flux, Fluo-4, BAM8-22 antagonism; active compounds read low | B-score at 10 µM | hit rate 1.3% among 310,000;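 active means calcium-response B-score plate-corrected more than 3 library SD below zero, starting fluorescence within 5 deviations, no agonist response on first addition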;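 further: peak minus trough fluorescence over baseline after final BAM8-22 challenge near maximal dose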
MrgX1 antag conf – reconfirmed antagonist of human MrgX1 receptor signaling; AID 602420; remaining BAM8-22 calcium response % of control (active compounds read low), % at 10 µM; MrgX1-HEK293, BAM8-22 calcium flux, Fluo-4; active compounds read low; shares compounds with MrgX1 antag; hit rate 19% among 2,300;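 active means remaining agonist calcium response no higher than 100% minus 3 SD of agonist-only control wells, with starting fluorescence near control levels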;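 further: agonist BAM8-22 given at a near maximal EC90 to ECmax level; peak minus minimum fluorescence divided by baseline after agonist addition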
HEK293 Ca flux – activity in parental HEK293 cells lacking MrgX1; fluorescence ratio F(max-min)/F0 at 10 µM; AID 624111; hit rate 2% among 4,000; Fluo-4 calcium fluorescence, FDSS; shares compounds with MrgX1 antag;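 active means duplicate-averaged calcium fluorescence ratio at least three times the standard deviation of buffer wells, a nonspecific response in parental cells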
HEK293 Ca counter – MrgX1 allosteric activator counter-screen hit in parental HEK293 cells; shares compounds with MrgX1 antag; parental HEK293 calcium flux, Fluo-4 fluorescence ratio; active compounds read high; fluorescence ratio F(max-min)/F0 at 10 µM; hit rate 0.4% among 4,000;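 active means calcium fluorescence ratio, averaged over duplicates, at least 3 SD of the buffer-well ratio, meaning a nonspecific response in receptor-free cells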;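 further: untransfected parental HEK293 lacking MrgX1 used as counterscreen for MrgX1 allosteric activators; fluorescence change taken during the second addition on a kinetic imager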
HEK293 Ca cntr2 – MrgX1 activator counter-screen hit in parental HEK293 cells; shares compounds with MrgX1 antag; Fluo-4 calcium fluorescence (FDSS); active compounds read high; fluorescence ratio F(max-min)/F0 at 10 µM; hit rate 8.7% among 4,000; AID 624115;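 active means calcium fluorescence ratio at least three times the spread of buffer wells, meaning a non-specific response in parental cells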
Starred values were filed as active, the others as inactive; i = inactive; . = no result given.

SMILES	RGS4 pot	MrgX1 ag	RGS4 inh	MrgX1 allo act	MrgX1 antag	MrgX1 antag conf	HEK293 Ca flux	HEK293 Ca counter	HEK293 Ca cntr2
Cn1c(C(=O)N2CCc3ccccc3C2)cc2c(=O)n3ccccc3nc21	i	i	i	i	-5.81*	i	i	i	i
COc1ccc(C(=O)COC(=O)CCN2C(=O)C3C4CC(C(Br)C4Br)C3C2=O)cc1 (stereo not drawn)	i	i	i	i	-5.41*	i	i	i	i
CCn1c(-c2ccc(N)cc2)nc2ccccc21	i	i	i	i	i	.	.	.	.
Cc1ccc(Cc2nc(-c3cccnc3)no2)cc1	i	i	i	i	-4.79*	i	i	i	i
COc1ccc(C(=O)CC(=O)C(=O)Nc2ccc(OC)c(Cl)c2)cc1	i	i	i	i	-5.1*	i	i	i	i
O=S1(=O)CC(O)C(Nc2ccccc2Cl)C1 (stereo not drawn)	i	i	i	i	-7.92*	i	i	i	i
COc1ccnc(Oc2ccccc2)c1C(N)=O	i	i	i	i	i	.	.	.	.
CCCCCn1nc(C(=O)OCC(=O)c2c(N)n(C)c(=O)n(C)c2=O)c2ccccc2c1=O	i	i	i	i	i	.	.	.	.
COCCCn1c(O)c(/C=C2\N=C(C#N)C(=Nc3ccc(C)cc3)O2)sc1=S	i	i	i	i	-11.1*	i	i	i	i
COc1ccc(N2CCN(C(=O)Cn3nnc(-c4ccc(OC)c(OC)c4)n3)CC2)cc1	i	i	i	i	i	.	.	.	.
CC1=N/C(=C\c2ccc([N+](=O)[O-])cc2)C(=O)N1c1ccc(Cl)cc1	i	i	i	i	i	.	.	.	.
CC(=O)Nc1ccc(S(=O)(=O)NCc2ccc(C(=O)NCc3ccc(Cl)cc3)cc2)cc1	i	i	i	i	i	.	.	.	.
CN1CCN(C(c2ccc(Br)cc2)c2cc(Cl)c3cccnc3c2O)CC1 (stereo not drawn)	i	i	i	i	-5.34*	i	i	i	i
CC1=NN(c2ccccc2)C(=O)/C1=C/c1cccs1	i	i	i	i	i	.	.	.	.
Cc1ccc(N2C(=O)c3ccccc3NC2C(C)Cc2ccc3c(c2)OCO3)cc1 (stereo not drawn)	i	i	i	i	-5.13*	i	i	i	i
Cc1cc(NC(=O)COC(=O)C(Nc2ccc(C(F)(F)F)cc2Cl)C(C)C)no1 (stereo not drawn)	i	i	i	i	i	.	.	.	.
CC1CN(C(=O)CS(=O)(=O)Cc2ccc(Cl)cc2)CC(C)O1 (stereo not drawn)	i	i	i	i	-4.78*	i	i	i	i
COC(=O)Cn1cc([N+](=O)[O-])nc1C	i	i	i	i	i	.	.	.	.
CCCn1c(N)c(NCCN2CCOCC2)c(=O)[nH]c1=O	i	i	i	i	-5.88*	i	i	i	i
O=C(NCc1ccccc1)c1cccc(COc2cccc(Cl)c2)c1	i	i	i	i	-4.56*	i	i	i	i
CC(=O)N1CN(CCCn2ccnc2)Cc2c1sc1c2CCCC1	i	i	i	i	-5.76*	i	i	i	i
CCN(CC(=O)Nc1ccc2c(c1)OCCO2)c1nc(-c2cccnc2)nc2ccccc12	i	i	i	i	-10.8*	i	i	i	i
NC(=O)C1CCCN(C(=S)Nc2cccc3ccccc23)C1 (stereo not drawn)	i	i	i	i	i	.	.	.	.
CC1CC(C)CN(C(=O)C2CCN(C(=O)Nc3ccccc3)CC2)C1 (stereo not drawn)	i	i	i	i	i	.	.	.	.
C=CCn1c(O)c(CN2CCOCC2)c(C)c(C#N)c1=O	i	i	i	i	-6.41*	i	i	i	i
SMILES	RGS4 pot	MrgX1 ag	RGS4 inh	MrgX1 allo act	MrgX1 antag	MrgX1 antag conf	HEK293 Ca flux	HEK293 Ca counter	HEK293 Ca cntr2
Cc1nc2c(C)cccn2c1/C(O)=C1\C(=O)C(=O)N(CCN2CCOCC2)C1c1cccs1 (stereo not drawn)	i	i	i	i	i	.	.	.	.
O=C(N/N=C/c1ccc([N+](=O)[O-])o1)C(=O)Nc1ccc(C(=O)O)cc1	i	i	i	i	i	.	.	.	.
CCN=C1S/C(=C\c2cc(Cl)c(OC)c(OC)c2)C(=O)N1CC	i	i	i	i	i	.	.	.	.
O=C(O)CSc1nnc(CNc2cccc(C(F)(F)F)c2)n1Cc1ccco1	i	i	i	i	-7.36*	78.9%*	i	i	i
O=C(CNS(=O)(=O)c1cccc2nsnc12)NCc1ccc(Cl)cc1	i	i	i	i	-7.31*	60.5%*	i	i	i
Cn1c(N)c(C(=O)COC(=O)[C@@H]2CCCN2S(=O)(=O)c2ccc(Cl)cc2)c(=O)n(C)c1=O	i	i	i	i	-6.06*	i	i	i	i
N#Cc1nc(Cc2ccccc2)oc1NCCN1CCOCC1	i	i	i	i	-7.5*	i	i	i	i
COc1ccc2c(c1)[nH]c1c(N3CCSCC3)ncnc12	i	i	i	i	-11.8*	49.7%*	i	i	i
O=C(N[C@@H](Cc1ccccc1)C(=O)O)c1ccncc1	i	i	i	i	i	.	.	.	.
CCOc1ccc(S(=O)(=O)Nc2ccc(S(=O)(=O)N3CCCCC3)cc2)cc1	i	i	i	i	-5.33*	i	i	i	i
COc1cc(C)c(NC(=S)Nc2ccc(Cl)c(Cl)c2)cc1OC	i	i	i	i	-5.28*	66.4%*	i	i	i
Cn1cccc1/C=C(/C#N)C(N)=S	i	i	i	i	i	.	.	.	.
Cc1cc(=O)[nH]c(SCCOc2ccc(OC(C)C)cc2)n1	i	i	i	i	-6.72*	i	i	i	i
CCCCc1cc(=O)oc2cc(C)cc(OCC(=O)Nc3ccccn3)c12	i	i	i	i	i	.	.	.	.
CCC(C)(C)n1nnnc1C(c1cc2cc3c(cc2[nH]c1=O)OCO3)N1CCCCC1 (stereo not drawn)	i	i	i	i	-5.86*	i	i	i	i
O=C(Nc1ccc(F)cc1)Nc1cc(OCC(F)(F)F)cc(OCC(F)(F)F)c1	i	i	i	i	-5.98*	61.8%*	i	i	i
